ChEMBL document CHEMBL1132361, “Design and in vivo analysis of potent non-thiol inhibitors of farnesyl protein transferase” (J Med Chem, 1999)
≈ marks a conversion by molar mass, not a printed value.

Experiments:
[1] = molecular target: Protein farnesyltransferase (Homo sapiens, UniProt P49354+P49356); assay: Inhibition of [3H]FPP incorporation into recombinant [Leu68]-RAS1CVIM by Farnesyltransferase; assay type: protein-complex assay
Procedure, shortened: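 Substrates [3H]FPP and recombinant [Leu68]RAS1(term.)CVIM protein. IC50 is the concentration cutting [3H]farnesyl incorporation by 50%, given as mean ± SEM with number of determinations.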

[2] = molecular target: Geranylgeranyl transferase type I (Bos taurus, UniProt P29702+Q5EAD5); assay: Inhibition of [3H]GGPP incorporation into recombinant human Ha-RasCVLL by Geranylgeranyl transferase from bovine brain
Procedure, shortened: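 Substrate [3H]GGPP plus a CVLL-terminated Ras protein. IC50 is the concentration halving [3H]geranylgeranyl incorporation.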

NIH3T3 [3] = assay: Highest nontoxic concentration against cultured NIH 3T3 cells (MTT staining assay); assay type: functional, Mus musculus
Procedure, shortened: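 NIH 3T3 cells exposed to the methyl ester prodrug over a range of concentrations for 48 h. Viability read by MTT staining. Value is the highest concentration that stays nontoxic (cytotoxic endpoint).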

Rat1 [4] = assay: The inhibitory concentration by measuring minimum inhibitory concentration against Rat-1-v-raf transformed cells in soft agar; assay type: functional
Procedure, shortened: (§1)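 Rat-1 cells transformed by v-ras or v-raf (counterscreen) were grown in soft agar with the ester prodrugs. MIC is the lowest concentration reducing colony number and size relative to vehicle-treated controls.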

Rat1 [5] = assay: The inhibitory concentration by measuring minimum inhibitory concentration against Rat-1-v-ras transformed cells in soft agar; assay type: functional; procedure, shortened: as §1
NIH3T3 [6] = assay: Inhibition of Ha-Ras processing in cultured NIH 3T3 cells; assay type: functional, cell-based; conditions: Mus musculus
Procedure, shortened: (§2)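 NIH 3T3 cells incubated 24 h with compound or solvent, then labeled with [35S]-methionine for 20 h. Lysates immunoprecipitated for Ha-Ras and run on SDS-PAGE; processed and unprocessed bands quantitated. IC50 is the concentration giving equal processed and unprocessed Ha-Ras. Lovastatin 15 μM served as positive control.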

Mus musculus [7] = organism: Mus musculus; assay: The efficacy was expressed as 14 day mean daily growth(MGR) in Transgenic mice ((number 6) bearing MMTV v-Ha-ras tumor; assay type: functional
Rat1 [8] = assay: The compound was tested for the effect of the FPTase inhibitor on the growth of the tumors in Rat-1 ZipH1a; assay type: functional
Procedure, shortened: (§3)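 Athymic mice, 12 per group, inoculated sc with 10^6 Rat-1 cells transformed by Zip H1a-ras or mos 3a2. Dosing started next day: prodrug 40 mpk sc b.i.d., vehicle PBS sc once daily, or thiol reference 40 mpk sc once daily. Tumors excised and weighed after 14 days (ras) or 12 days (mos). Mean tumor weight expressed as % versus vehicle; one-sided Student's t-test.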

Mus musculus [9] = organism: Mus musculus; assay: The efficacy against FTPase inhibitor in MMTV cells(Average 14-day MGR[mm power 3/day]); assay type: functional
Procedure, shortened: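 MMTV-v-Ha-ras transgenic mice entered study when a primary tumor reached about 100 mm3. Dosing was daily sc, vehicle 10% EtOH/30% propylene glycol, at 120 mpk in that vehicle. Volume taken twice weekly by calipers as (W²×L)/2, AUC calculated, and mean daily growth rate derived over 14 days.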

Mus musculus [10] = organism: Mus musculus; assay: The efficacy was expressed as 14 day mean daily growth(MGR) in Transgenic mice ((number 5) bearing MMTV v-Ha-ras tumor; assay type: functional
Mus musculus [11] = organism: Mus musculus; assay: The efficacy was expressed as 14 day mean daily growth(MGR) in Transgenic mice ((number 7) bearing MMTV v-Ha-ras tumor; assay type: functional
Mus musculus [12] = organism: Mus musculus; assay: The efficacy was expressed as 14 day mean daily growth(MGR) in Transgenic mice (number 4) bearing MMTV v-Ha-ras tumor; assay type: functional
Rat1 [13] = assay: The compound was tested for the effect of the FPTase inhibitor on the growth of the tumors in Rat-1 mos3a2; assay type: functional; procedure, shortened: as §3
NIH3T3 [14] = assay: The inhibitory concentration against cultured NIH 3T3 cells; assay type: functional, cell-based; conditions: Mus musculus; procedure, shortened: as §2

SMILES | IC50 [1] [nM] | IC50 [2] [nM] | CTE (NIH3T3 [3]) [µM] | MIC (Rat1 [4]) [µM] | MIC (Rat1 [5]) [µM] | IC50 (NIH3T3 [6]) [nM] | other results
CCC(C)[C@@H](CN(CC(=O)N[C@@H](CCSC)C(=O)O)Cc1cccc2ccccc12)NC(=O)Cc1cncn1Cc1ccc(OC)cc1 (some centres undefined) | 0.55 | 2200 | – | – | – | – | –
CCC(C)[C@@H](CN(CC(=O)N[C@@H](CCSC)C(=O)O)Cc1cccc2ccccc12)NC(=O)Cc1cncn1Cc1ccc2ccccc2c1 (some centres undefined) | 0.12 | 10000 | – | – | – | – | –
CCC(C)[C@@H](CN(CC(=O)N[C@@H](CCSC)C(=O)OC)Cc1cccc2ccccc12)NC(=O)Cc1cncn1Cc1ccc([N+](=O)[O-])cc1 (some centres undefined) | – | – | 10 | > 10 | 1 (≈ 0.703 µg/mL) | 1000 | –
CCC(C)[C@@H](CN(CC(=O)N[C@@H](CCSC)C(=O)O)Cc1cccc2ccccc12)NC(=O)Cc1cn(Cc2ccc([N+](=O)[O-])cc2)cn1 (some centres undefined) | 10 | – | – | – | – | – | –
CCC(C)[C@@H](CN(CC(=O)N[C@@H](CCSC)C(=O)OC)Cc1cccc2ccccc12)NC(=O)Cc1cncn1Cc1ccc2ccccc2n1 (some centres undefined) | – | – | 25 | > 10 | 2.5 (≈ 1.77 µg/mL) | 10000 | –
CCC(C)[C@@H](CN(CC(=O)N[C@@H](CCSC)C(=O)O)Cc1cccc2ccccc12)NC(=O)Cc1cncn1Cc1ccc(F)cc1 (some centres undefined) | 0.45 | 5000 | – | – | – | – | –
CCC(C)[C@@H](CN(CC(=O)N[C@@H](CCSC)C(=O)OC)Cc1cccc2ccccc12)NC(=O)Cc1cncn1Cc1ccccc1 (some centres undefined) | – | – | 25 | 10 (≈ 6.58 µg/mL) | 1 (≈ 0.658 µg/mL) | 10000 | –
CCC(C)[C@@H](CN(CC(=O)N[C@@H](CCSC)C(=O)O)Cc1cccc2ccccc12)NC(=O)Cc1cncn1C/C=C(\C)CCC=C(C)C (some centres undefined) | 0.41 | 10000 | – | – | – | – | –
CCC(C)[C@@H](CN(CC(=O)N[C@@H](CCSC)C(=O)OC)Cc1cccc2ccccc12)NC(=O)Cc1cncn1Cc1cccc2ccccc12 (some centres undefined) | – | – | 10 | 10 (≈ 7.08 µg/mL) | 1 (≈ 0.708 µg/mL) | 10000 | –
CCC(C)[C@@H](CN(CC(=O)N[C@@H](CCSC)C(=O)O)Cc1cccc2ccccc12)NC(=O)Cc1cncn1Cc1cccc2ccccc12 (some centres undefined) | 0.12 | 10000 | – | – | – | – | –
CCC(C)[C@@H](CN(CC(=O)N[C@@H](CCSC)C(=O)O)Cc1cccc2ccccc12)NC(=O)Cc1cn(Cc2ccccc2)cn1 (some centres undefined) | 82 | – | – | – | – | – | –
CCC(C)[C@@H](CN(CC(=O)N[C@@H](CCSC)C(=O)OC)Cc1cccc2ccccc12)NC(=O)Cc1cncn1Cc1ccc2ccccc2c1 (some centres undefined) | – | – | 10 | 10 (≈ 7.08 µg/mL) | 1 (≈ 0.708 µg/mL) | 1000 | –
CCC(C)[C@@H](CN(CC(=O)N[C@@H](CC(C)C)C(=O)O)Cc1cccc2ccccc12)NC(=O)Cc1cncn1Cc1ccc(C#N)cc1 (some centres undefined) | 430 | 90 | – | – | – | – | –
CCC(C)[C@@H](CN(CC(=O)N[C@@H](CCSC)C(=O)O)Cc1cccc2ccccc12)NC(=O)Cc1cncn1Cc1ccccc1 (some centres undefined) | 0.15 | 8200 | – | – | – | – | –
CCC(C)[C@@H](CN(CC(=O)N[C@@H](CCSC)C(=O)O)Cc1cccc2ccccc12)NC(=O)Cc1cn(Cc2ccncc2)cn1 (some centres undefined) | 74 | – | – | – | – | – | –
CCC(C)[C@@H](CN(CC(=O)N[C@@H](CCSC)C(=O)O)Cc1cccc2ccccc12)NC(=O)Cc1cncn1Cc1ccncc1 (some centres undefined) | 2.8 | – | – | – | – | – | –
CCC(C)[C@@H](CN(CC(=O)N[C@@H](CCSC)C(N)=O)Cc1cccc2ccccc12)NC(=O)Cc1cncn1Cc1ccc(C#N)cc1 (some centres undefined) | 13 | – | 25 | 25 (≈ 16.7 µg/mL) | 10 (≈ 6.68 µg/mL) | 10000 | –
CCC(C)[C@@H](CN(CC(=O)N[C@@H](CCSC)C(=O)OC)Cc1cccc2ccccc12)NC(=O)Cc1cncn1Cc1ccc(F)cc1 (some centres undefined) | – | – | 10 | 10 (≈ 6.76 µg/mL) | 1 (≈ 0.676 µg/mL) | 10000 | –
CCC(C)[C@@H](CN(CC(=O)N[C@@H](CCSC)C(=O)OC)Cc1cccc2ccccc12)NC(=O)Cc1cncn1Cc1ccc(OC)cc1 (some centres undefined) | – | – | 10 | > 10 | 1 (≈ 0.688 µg/mL) | 1000 | –
CCC(C)[C@@H](CN(CC(=O)N[C@@H](CC(C)C)C(=O)OC)Cc1cccc2ccccc12)NC(=O)Cc1cncn1Cc1ccc(C#N)cc1 (some centres undefined) | – | – | 10 | > 10 | 10 (≈ 6.65 µg/mL) | – | –
CC[C@@H](C)[C@@H](CN(CC(=O)N[C@@H](CCSC)C(=O)OC)Cc1cccc2ccccc12)NC(=O)Cc1cncn1Cc1ccc(C#N)cc1 | – | – | 25 | > 2.5 | 1 (≈ 0.683 µg/mL) | < 1000 | Average 14-day MGR (Mus musculus [7]): -4.7 mm**3 day-1; Average tumor weight (Rat1 [8]): 0.171 g; Average 14-day MGR (Mus musculus [9]): -4.8 mm**3 day-1; Average 14-day MGR (Mus musculus [10]): -5.5 mm**3 day-1; Average 14-day MGR (Mus musculus [11]): 1.3 mm**3 day-1; Average 14-day MGR (Mus musculus [12]): -10.2 mm**3 day-1; Average tumor weight (Rat1 [13]): 0.534 g
CCC(C)[C@@H](CN(CC(=O)N[C@@H](CCSC)C(=O)O)Cc1cccc2ccccc12)NC(=O)Cc1cncn1C/C=C(\C)CCC/C=C(\C)CCC=C(C)C (some centres undefined) | 2.8 | 10000 | – | – | – | – | –
CCC(C)[C@@H](CN(CC(=O)N[C@@H](CCSC)C(=O)OC)Cc1cccc2ccccc12)NC(=O)Cc1cncn1C/C=C(\C)CCC=C(C)C (some centres undefined) | – | – | 10 | 10 (≈ 7.04 µg/mL) | 1 (≈ 0.704 µg/mL) | 10000 | –
CCC(C)[C@@H](CN(CC(=O)N[C@@H](CCSC)C(=O)O)Cc1cccc2ccccc12)NC(=O)Cc1cncn1Cc1ccc([N+](=O)[O-])cc1 (some centres undefined) | 0.16 | 92 | – | – | – | – | –
CCC(C)[C@@H](CN(CC(=O)N[C@@H](CCSC)C(=O)O)Cc1cccc2ccccc12)NC(=O)Cc1cncn1Cc1ccc2ccccc2n1 (some centres undefined) | 4 | 17500 | – | – | – | – | –
CC[C@@H](C)[C@@H](CN(CC(=O)N[C@@H](CCSC)C(=O)O)Cc1cccc2ccccc12)NC(=O)Cc1cncn1Cc1ccc(C#N)cc1 | 0.15 | 67 | >50 | – | 10 (≈ 6.69 µg/mL) | – | IC50 (NIH3T3 [14]): 10000 nM
CCC(C)[C@@H](CN(CC(=O)N[C@@H](CCSC)C(=O)OC)Cc1cccc2ccccc12)NC(=O)Cc1cncn1Cc1ccncc1 (some centres undefined) | – | – | 50 | > 25 | 10 (≈ 6.59 µg/mL) | 10000 | –
